PfGluPho inh = PfG6PD (Plasmodium falciparum) enzyme inhibition; PfGluPho enzyme, NADPH resazurin-diaphorase fluorescence; inhibition, % at 20 µM; 0.78% of 350,000 active;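 active = inhibition reaching at least a set limit at 20 µM in the primary screen, cut at about 59% in these data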;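 note: 0% = DMSO wells with substrate and 100% = DMSO wells lacking glucose-6-phosphate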
Diaph inh CS = counter-screen for diaphorase-based assays: diaphorase inhibitors and chemical oxidizers. diaphorase resazurin-to-resorufin fluorescence, NADH, 16 min; bacterial (C. kluyveri) enzyme, not human. inhibition, % at 20 µM. 0.69% of 190,000 active;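 active = primary screen inhibition at 20 µM above a set limit, cut at about 50% in these data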;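 note: plate controls were DMSO with full reaction for no effect and wells lacking NADH for full effect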
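material = Clostridium kluyveri diaphorase enzyme | amount = 0.14 U/mL diaphorase, enzyme working solution | schedule = incubation 16 min, room temperature | detection = fluorescence of resorufin formed from resazurin, Ex 544/Em 590 nm | benchmarks = positive control minus NADH, DMSO neutral control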
G6PDH counter = L. mesenteroides G6PDH inhibition counter-screen | Purified L. mesenteroides G6PDH, diaphorase/resazurin coupled fluorescence, 45 min | inhibition, % at 5 µM | 0.12% of 200,000 active; in the data active = inhibition above about 50%
HKDC1 inh = inhibitors of human hexokinase HKDC1 | Q2TB90 | recombinant HKDC1, G6PDH/diaphorase resazurin coupled fluorescence | 0.16% of 340,000 active | inhibition, % at 20 µM | AID 493160;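 active = inhibition above about 35% when tested at 20 µM, limit read from the data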;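 note: plate controls were DMSO wells with enzyme for no effect and DMSO wells lacking enzyme for full effect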
Target sequence (Q2TB90 whole entry, looked up): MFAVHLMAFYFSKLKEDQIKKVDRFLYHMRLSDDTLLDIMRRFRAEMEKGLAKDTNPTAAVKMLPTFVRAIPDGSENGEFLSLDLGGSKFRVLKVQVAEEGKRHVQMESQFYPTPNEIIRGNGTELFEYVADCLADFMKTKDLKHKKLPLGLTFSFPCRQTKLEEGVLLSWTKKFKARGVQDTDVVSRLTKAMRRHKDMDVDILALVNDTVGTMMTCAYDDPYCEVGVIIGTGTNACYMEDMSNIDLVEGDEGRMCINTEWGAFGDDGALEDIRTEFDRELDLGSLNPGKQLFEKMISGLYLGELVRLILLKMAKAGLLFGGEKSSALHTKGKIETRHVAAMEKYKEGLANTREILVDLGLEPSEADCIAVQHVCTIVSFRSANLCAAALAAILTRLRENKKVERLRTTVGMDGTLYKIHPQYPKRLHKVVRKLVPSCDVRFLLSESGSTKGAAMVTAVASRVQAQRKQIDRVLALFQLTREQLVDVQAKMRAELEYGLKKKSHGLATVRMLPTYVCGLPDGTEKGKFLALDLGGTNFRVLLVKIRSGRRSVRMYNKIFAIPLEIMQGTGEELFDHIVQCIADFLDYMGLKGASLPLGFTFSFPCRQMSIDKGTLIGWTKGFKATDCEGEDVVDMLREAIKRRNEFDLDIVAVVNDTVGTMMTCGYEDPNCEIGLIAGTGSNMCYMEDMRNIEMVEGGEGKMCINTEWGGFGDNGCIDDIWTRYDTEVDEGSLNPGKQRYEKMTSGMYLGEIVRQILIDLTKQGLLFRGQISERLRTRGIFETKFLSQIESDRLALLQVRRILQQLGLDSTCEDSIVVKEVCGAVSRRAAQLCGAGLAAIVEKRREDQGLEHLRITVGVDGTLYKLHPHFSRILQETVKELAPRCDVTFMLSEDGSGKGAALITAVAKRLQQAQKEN
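Test system: HK5 enzyme. Quantity: 5 µg/mL HK5 final. Reagent: glucose and ATP substrates. Schedule: 90 min reaction incubation at room temperature, dark. Technique: resazurin-to-resorufin fluorescence via G6PDH and diaphorase coupling, 525/613 nm. Control set: DMSO wells with and without enzyme mix.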
Diaph act CS = diaphorase activation or chemical reduction counter-screen; Diaphorase/resazurin coupled assay, resorufin fluorescence, 16 min; hits give high values; 1 = vehicle wells, 0 = NADH-free wells; activation factor at 20 µM; 0.005% of 190,000 active;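 active = diaphorase activity raised at least twofold by the compound at 20 µM; inactive = activation factor below 2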
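Test system: Clostridium kluyveri diaphorase, purified enzyme. Buffer or medium: 50 mM HEPES pH 7.4 buffer plus MgCl2 and Tween 20. Also added: 0.114 mM NADH and 0.1 mM resazurin, final amounts. Dosing: compound 20 µM once, DMSO 1%. Schedule: 16 min enzyme reaction, ambient temperature. Detection: fluorescence of resorufin, 544 nm excitation, 590 nm emission.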
PfG6PD confirm = confirmation of Plasmodium falciparum G6PD inhibitors. shares compounds with PfGluPho inh. recombinant PfGluPho, NADPH-diaphorase-resazurin fluorescence. inhibition, % at 20 µM. 34% of 2,400 active. AID 504753;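 active = inhibition of at least 50% at 20 µM in any single replicate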;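 note: 0% = DMSO with substrate and 100% = DMSO lacking glucose-6-phosphate substrate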
Diaph ctr 10uM = counter-screen for P. falciparum G6PD inhibitors: diaphorase inhibitors, oxidizers; diaphorase-coupled resazurin reduction, fluorescence, NADPH 10 uM; inhibition, % at 20 µM; shares compounds with PfGluPho inh; AID 504862; 39% of 820 active;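 active = average inhibition reaching 50% or more with the compound at 20 µM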;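 note: resorufin red fluorescence formed as diaphorase reduces resazurin using NADPH; 0% = DMSO with enzyme and 100% = DMSO without enzyme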
Diaph ctr 30uM = counter-screen for P. falciparum G6PD inhibitors: diaphorase inhibitors, oxidizers; shares compounds with PfGluPho inh; Diaphorase/resazurin coupled assay, resorufin fluorescence, 30 uM NADPH; inhibition, % at 20 µM; 29% of 820 active;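 active = inhibition averaging 50% or more, tested at 20 µM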;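 note: 0% = DMSO with enzyme and 100% = DMSO wells lacking diaphorase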
* hit, by the source's call; . = no result given. A selection: hits, their analogues and other compounds. The true share with any hit is near 1.3%.

SMILES	PfGluPho inh	Diaph inh CS	G6PDH counter	HKDC1 inh	Diaph act CS	PfG6PD confirm	others
CC(C)N=Cc1c(O)[nH]c2ccccc12	13	5	3	-10	1	.
Cc1cn([C@H]2C[C@H](O)[C@@H](CNCc3cnc(N4CCOCC4)s3)O2)c(=O)[nH]c1=O	-16	.	.	.	.	.
Nc1ccc(C(=O)N2CCN(S(=O)(=O)c3ccc4c(c3)OCCCO4)CC2)cc1[N+](=O)[O-]	-11	.	.	1	.	.
CC(=O)N1CCN(c2ccc(NCc3cccc4ccccc34)cc2)CC1	63*	.	.	8	.	24
CCN(CC)CC(C)(C)C(=O)/C=C/c1ccc(/C=C/C(=O)C(C)(C)CN(CC)CC)cc1	64*	.	.	-3	.	45
CC(C)C(=O)N1CCN(c2ccc([N+](=O)[O-])c(NC(C)c3ccccc3)c2)CC1 (stereo not drawn)	81*	24	-25	-4	0.8	36
N#Cc1cnc2nc1NCCCCCCC2	25	.	.	.	.	.
O=C(O)c1ccc(-n2cc(-c3cc4ccccc4oc3=O)[nH]c2=S)cc1	61*	23	2	-7	0.8	25
COc1ccc(C)cc1NC(=O)c1ccccc1NS(=O)(=O)c1ccc(Cl)s1	-64	34	19	18	0.7	.
Cc1ccc(NS(=O)(=O)c2cccc3cccnc23)cc1Cl	28	.	.	10	.	.
COc1ccc(/C=N/NC(=O)c2nnn(-c3nonc3N)c2-c2cccs2)cc1OC	-12	.	.	0	.	.
O=[N+]([O-])c1ccc2nc(/C=C/c3ccc(Cl)cc3)[nH]c2c1	62*	15	-7	-3	0.8	18
Cc1ccc(NC(=S)NNC(=S)Nc2ccc(C)cc2)cc1	78*	.	.	-10	.	11
Cc1cc(N=NC(=O)c2ccccc2O)c2ccccc2c1O	64*	15	14	-2	0.9	49*	Diaph ctr 10uM=19;Diaph ctr 30uM=21
COc1cc(/C=C/C(=O)Nc2nnc(CC(C)(C)C)s2)cc(OC)c1OC	59*	3	10	-19	1	35
CC(=O)c1ccc(NC(=S)Nc2cccc3cnccc23)cc1	64*	.	.	8	.	-6
COc1cccc(/C=N/NC(=O)c2c(C)nc3ccc(Br)cn23)c1	91*	4	9	3	1	54*	Diaph ctr 10uM=40;Diaph ctr 30uM=40
COc1cccc(CNc2ccc3[nH]c(=O)[nH]c3c2)c1OCc1ccc(F)cc1	112*	.	.	23	.	51*	Diaph ctr 10uM=-9;Diaph ctr 30uM=-1
CC(C)CN(C(=O)c1cccc(S(=O)(=O)N2CCN(C)CC2)c1)C1CCS(=O)(=O)C1 (stereo not drawn)	1	.	.	-3	.	.
CC1=CC(=O)C(Sc2ccc(C)cc2)=CC1=O	124*	.	.	.	.	109*	Diaph ctr 10uM=90*;Diaph ctr 30uM=64*
CCc1ccc(N2CC(C(=O)Nc3ccccc3N3CCCC3)CC2=O)cc1 (stereo not drawn)	11	.	.	.	.	.
Cc1ccccc1CN1CCC(CNC(=O)C2CCCN(c3ncnc4c3nc3n4CCCCC3)C2)CC1 (stereo not drawn)	-11	.	.	-4	.	.
O=[N+]([O-])c1ccc(Nc2cccc3c2[nH]c2c(-c4ccccc4)nccc23)c([N+](=O)[O-])c1	84*	.	.	9	.	26
Cc1ccccc1-c1cnc2c(c1)C(=O)N([C@@H](C)CO)C[C@@H](C)[C@H](CN(C)Cc1ccccc1F)O2	17	.	.	.	.	.
CCC(=O)NC1=C(Cl)C(=O)C(NC(=O)CC)=C(Cl)C1=O	114*	.	.	23	.	114*	Diaph ctr 10uM=98*;Diaph ctr 30uM=97*
SMILES	PfGluPho inh	Diaph inh CS	G6PDH counter	HKDC1 inh	Diaph act CS	PfG6PD confirm	others
Cc1cccc(N(CC(=O)NCC2CCCO2)C(=O)CNS(=O)(=O)c2ccc(Cl)cc2)c1 (stereo not drawn)	16	.	.	-8	.	.
COc1cccc(C=Nc2cccnc2)c1O	.	19	-1	.	0.8	.
Cc1cc(O)c(C(C)C)cc1N=Cc1ccc([N+](=O)[O-])cc1	91*	.	.	26	.	62*	Diaph ctr 10uM=49;Diaph ctr 30uM=15
COc1cc(-c2nc3cccc(C)n3c2NCC2CCCO2)ccc1O (stereo not drawn)	6	-8	23	2	1.1	.
NC(=O)N/N=C/c1c(Sc2nnnn2-c2ccccc2)nc2ccccn2c1=O	16	.	.	6	.	.
Cc1cc(C(C)C)n2c(nc3ccccc32)c1C#N	.	13	0	.	0.9	.
O=C(/C=C/c1ccc(-c2ccccc2)o1)c1ccccc1	111*	24	22	9	0.8	5
Cc1ccc(C(=O)Nc2ccc3nc(C)sc3c2)s1	-3	0	4	-2	1	.
O=C(O)C1CCc2nc(NCc3ccccc3)nc(NCc3ccccc3)c2C1 (stereo not drawn)	-16	.	.	2	.	.
COC(=O)c1[nH]c2ccc(C)cc2c1NS(=O)(=O)c1ccc(F)c(C)c1	68*	16	7	5	0.8	23
CCc1ccccc1N1CSC2=C(C#N)C(c3ccccc3F)CC(=O)N2C1 (stereo not drawn)	74*	31	12	13	0.7	51*	Diaph ctr 10uM=-17;Diaph ctr 30uM=-13
O=C(Cn1sc2ccccc2c1=O)NC12CC3CC(CC(C3)C1)C2	125*	12	-4	0	0.9	106*	Diaph ctr 10uM=-20;Diaph ctr 30uM=-22
Cc1cc(N)c2cc(NC(=O)/C=C/c3ccccc3Cl)ccc2n1	60*	.	.	14	.	1
CCCCn1c(CNC(=O)CCC)nc2ccccc21	-3	11	-2	-3	0.9	.
Cc1ccc2cc(C)c3nnc(SCC(=O)c4cccs4)n3c2c1C	8	6	1	0	0.9	.
S=c1ncc2[nH]c(=S)[nH]c2[nH]1	68*	.	.	0	.	59*	Diaph ctr 10uM=-21;Diaph ctr 30uM=2
CCN1CCN(c2nc(C)nc3c2sc(=S)n3C)CC1	76*	24	-22	-5	0.8	62*	Diaph ctr 10uM=-19;Diaph ctr 30uM=-15
COc1ccc(NC(=O)CSc2nccn2Cc2ccco2)cc1OC	-12	.	.	-7	.	.
COc1ccccc1C(=O)Nc1nc2ccccc2s1	26	.	.	6	.	.
Cc1ccc(NC(=O)COC(=O)c2ccc(CN3CCCC3=O)cc2)c(Cl)c1	17	.	.	1	.	.
COc1cccc(OCCNc2cc(Cl)ccc2[N+](=O)[O-])c1	63*	14	-19	-4	0.9	-12
